Measurements taken from ChEMBL document CHEMBL4334465, “SAR Studies on Aromatic Acylhydrazone-Based Inhibitors of Fungal Sphingolipid Synthesis as Next-Generation Antifungal Agents” (J Med Chem, 2019).
In brackets after ≈: the same amount, converted by molar mass. Activity calls are given as the source filed them. The rule behind the calls is not given here.

Tests used:
Cryptococcus neoformans [1] = test: Antifungal activity against Cryptococcus neoformans H99 infected in CBA/J mouse assessed as increase in survival at 1.2 mg/kg, ip; format: functional, organism-based; conditions: var grubii H99
Candida parapsilosis [2] = test: Antifungal activity against Candida parapsilosis assessed as FICI in presence of fluconazole; format: functional
In short: (§1)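 Checkerboard combination scored by fractional inhibitory concentration index. Acylhydrazone serially diluted 16 to 0.015 μg/mL (11 dilutions). Partner drug in seven dilutions: fluconazole 12 to 0.19 μg/mL, amphotericin B 5 to 0.078 μg/mL, caspofungin, itraconazole or voriconazole 8 to 0.007 μg/mL.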

Pichia kudriavzevii [3] = test: Antifungal activity against Candida krusei 6258 assessed as FICI in presence of fluconazole; format: functional; in short: as §1
[Candida] auris [4] = Antifungal activity against Candida auris assessed as FICI in presence of voriconazole; format: functional, Candidozyma auris; in short: as §1
Candida parapsilosis [5] = test: Antifungal activity against Candida parapsilosis assessed as FICI in presence of voriconazole; format: functional; in short: as §1
Aspergillus fumigatus [6] = test: Antifungal activity against Aspergillus fumigatus assessed as FICI in presence of voriconazole; format: functional; in short: as §1
[7] = Selectivity index, ratio of LD50 for human HepG2 cells to MIC80 for Cryptococcus neoformans H99; format: toxicity; conditions: read-out: Selectivity Index
In short: (§2)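 SI = LD₅₀/MIC₈₀. Cytotoxicity: A549 or HepG2 cells (DMEM, 10% FBS, passage 7, 10⁵ cells/well) adhered 14 h, then exposed to 0.03–128 μg/mL for 24 or 48 h at 37°C, 5% CO₂; MTT 4 h, formazan dissolved in DMSO, read at 570 nm. MIC₈₀ against C. neoformans from broth microdilution in HEPES-buffered YNB, pH 7.0.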

Cryptococcus neoformans [8] = test: Antifungal activity against Cryptococcus neoformans H99 measured after 24 to 72 hrs; format: functional; conditions: var grubii H99
In short: (§3)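 Modified CLSI broth microdilution with inoculum per M27A3. Compounds were serially diluted 32 to 0.03 μg/mL. Media: C. neoformans in HEPES-buffered YNB without amino acids (pH 7.0, 2% glucose); Candida strains in YNB without ammonium sulfate or amino acids plus 1% asparagine (pH 7.0, 2% glucose); A. fumigatus in RPMI (pH 7.0, 2% glucose).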

[Candida] auris [9] = Antifungal activity against Candida auris assessed as FICI in presence of fluconazole; format: functional, Candidozyma auris; in short: as §1
Candida parapsilosis [10] = test: Antifungal activity against Candida parapsilosis assessed as FICI in presence of caspofungin; format: functional; in short: as §1
Candida albicans [11] = test: Antifungal activity against Candida albicans measured after 24 to 72 hrs; format: functional; in short: as §3
[Candida] auris [12] = Antifungal activity against Candida auris assessed as FICI in presence of caspofungin; format: functional, Candidozyma auris; in short: as §1
Pichia kudriavzevii [13] = test: Antifungal activity against Candida krusei 6258 assessed as FICI in presence of itraconazole; format: functional; in short: as §1
Cryptococcus neoformans [14] = test: Antifungal activity against Cryptococcus neoformans H99 assessed as FICI in presence of voriconazole; format: functional, var grubii H99; in short: as §1
Pichia kudriavzevii [15] = test: Antifungal activity against multi-drug resistant Candida krusei measured after 24 to 72 hrs; format: functional
In short: (§4)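 MIC by modified CLSI broth microdilution. Candida strains grown in YNB without ammonium sulfate or amino acids with 1% asparagine, pH 7.0, 2% glucose. Inoculum per CLSI M27A3. Compound serially diluted 32 to 0.03 μg/mL. Incubation 37°C, 5% CO₂, 24–72 h, then OD450. MIC80 taken as the lowest concentration giving 80% growth inhibition versus untreated control.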

Aspergillus fumigatus [16] = test: Antifungal activity against Aspergillus fumigatus assessed as FICI in presence of itraconazole; format: functional; in short: as §1
A549 = test: Cytotoxicity against human A549 cells after 24 to 48 hrs by MTT assay; format: functional; conditions: read-out: LD50 (the source's name)
In short: (§5)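 A549 and HepG2 kept in DMEM with 10% FBS and 1% pen-strep. At passage 7, seeded at 10⁵ cells/well and allowed to adhere 14 h. Compound added at 0.03–128 μg/mL, untreated wells as controls. Incubation 37°C, 5% CO₂ for 24 or 48 h. MTT (5 mg/mL in PBS) added for 4 h, formazan dissolved in DMSO, OD570.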

Candida albicans [17] = test: Antifungal activity against Candida albicans assessed as FICI in presence of itraconazole; format: functional; in short: as §1
Pichia kudriavzevii [18] = test: Antifungal activity against Candida krusei 6258 assessed as FICI in presence of caspofungin; format: functional; in short: as §1
Candida albicans [19] = test: Antifungal activity against Candida albicans assessed as FICI in presence of fluconazole; format: functional; in short: as §1
Cryptococcus neoformans [20] = test: Fungicidal activity against Cryptococcus neoformans H99 measured after 6 hrs by time-kill assay; format: functional, var grubii H99
In short: (§6)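 Overnight C. neoformans washed in PBS and resuspended in HEPES-buffered YNB, pH 7.4. 2 × 10⁴ cells exposed to a range of drug concentrations in 10 mL with 0.5% DMSO final, at 37°C, 5% CO₂, shaking at 200 rpm. Aliquots sampled over 96 h, diluted and plated on YPD; CFU counted after 48 h at 30°C.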

Cryptococcus neoformans [21] = test: Antifungal activity against Cryptococcus neoformans H99 assessed as FICI in presence of itraconazole; format: functional, var grubii H99; in short: as §1
Pichia kudriavzevii [22] = test: Antifungal activity against Candida krusei measured after 24 to 72 hrs; format: functional; in short: as §4
Candida albicans [23] = test: Antifungal activity against Candida albicans assessed as FICI in presence of voriconazole; format: functional; in short: as §1
Cryptococcus neoformans [24] = test: Fungicidal activity against Cryptococcus neoformans H99 measured up to 96 hrs by time-kill assay; format: functional, organism-based; conditions: var grubii H99; in short: as §6
Pichia kudriavzevii [25] = test: Antifungal activity against fluconazole-resistant Candida krusei assessed as FICI in presence of itraconazole; format: functional
In short: (§7)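 Checkerboard in 96-well plate. Test compound diluted 16 to 0.015 μg/mL (11 dilutions) against the partner drug in seven dilutions: fluconazole 12 to 0.19 μg/mL, caspofungin, itraconazole or voriconazole 8 to 0.007 μg/mL. Fractional inhibitory concentration index (FICI) calculated from the combinations.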

Cryptococcus neoformans [26] = test: Antifungal activity against Cryptococcus neoformans H99 assessed as FICI in presence of fluconazole; format: functional, var grubii H99; in short: as §1
Pichia kudriavzevii [27] = test: Antifungal activity against Candida krusei 6258 assessed as FICI in presence of voriconazole; format: functional; in short: as §1
Aspergillus fumigatus [28] = test: Antifungal activity against Aspergillus fumigatus assessed as FICI in presence of fluconazole; format: functional; in short: as §1
[Candida] auris [29] = Antifungal activity against Candida auris measured after 24 to 72 hrs; format: functional; conditions: Candidozyma auris; in short: as §3
Candida albicans [30] = test: Antifungal activity against Candida albicans assessed as FICI in presence of caspofungin; format: functional; in short: as §1
Candida parapsilosis [31] = test: Antifungal activity against Candida parapsilosis measured after 24 to 72 hrs; format: functional; conditions: Lodderomyces parapsilosis; in short: as §3
Candida parapsilosis [32] = test: Antifungal activity against Candida parapsilosis assessed as FICI in presence of itraconazole; format: functional; in short: as §1
Pichia kudriavzevii [33] = test: Antifungal activity against fluconazole-resistant Candida krusei assessed as FICI in presence of caspofungin; format: functional; in short: as §7
Pichia kudriavzevii [34] = test: Antifungal activity against fluconazole-resistant Candida krusei assessed as FICI in presence of voriconazole; format: functional; in short: as §7
HepG2 = test: Cytotoxicity against human HepG2 cells after 24 to 48 hrs by MTT assay; format: functional; conditions: read-out: LD50 (the source's name); in short: as §5
Aspergillus fumigatus [35] = test: Antifungal activity against Aspergillus fumigatus measured after 24 to 72 hrs; format: functional; in short: as §3
[Candida] auris [36] = Antifungal activity against Candida auris assessed as FICI in presence of itraconazole; format: functional, Candidozyma auris; in short: as §1
Cryptococcus neoformans [37] = test: Antifungal activity against Cryptococcus neoformans H99 assessed as FICI in presence of amphotericin B; format: functional, var grubii H99; in short: as §1
[38] = Selectivity index, ratio of LD50 for human A549 cells to MIC80 for Cryptococcus neoformans H99; format: toxicity; conditions: read-out: Selectivity Index; in short: as §2

In the case of `OC(Cn1cncn1)(Cn1cncn1)c1ccc(F)cc1F`, the Activity (Cryptococcus neoformans [1]) is reported as “Active”.
For `O=C(N/N=C/c1cc(Cl)cc(Cl)c1O)c1ccc(Br)c(Br)c1`, the “fractional inhibitory concentration index (FICI)” value (Candida parapsilosis [2]) was 0.258, the “fractional inhibitory concentration index (FICI)” value (Pichia kudriavzevii [3]) was 0.25 and the “fractional inhibitory concentration index (FICI)” value ([Candida] auris [4]) was 0.5. The “fractional inhibitory concentration index (FICI)” value (Candida parapsilosis [5]) was 1.5, the “fractional inhibitory concentration index (FICI)” value (Aspergillus fumigatus [6]) was 1.031 and the selectivity ratio [7] was 1070. The MIC80 (Cryptococcus neoformans [8]) was 0.03 µg/mL (≈ 0.0642 µM), the “fractional inhibitory concentration index (FICI)” value ([Candida] auris [9]) was 0.5 and the “fractional inhibitory concentration index (FICI)” value (Candida parapsilosis [10]) was 0.501. For the same molecule, the MIC80 (Candida albicans [11]) was 2 µg/mL (≈ 4.28 µM), the “fractional inhibitory concentration index (FICI)” value ([Candida] auris [12]) was 0.5 and the “fractional inhibitory concentration index (FICI)” value (Pichia kudriavzevii [13]) was 0.53. The “fractional inhibitory concentration index (FICI)” value (Cryptococcus neoformans [14]) was 0.247, the MIC80 (Pichia kudriavzevii [15]) was 0.25 µg/mL (≈ 0.535 µM) and the “fractional inhibitory concentration index (FICI)” value (Aspergillus fumigatus [16]) was 1.008. For the same molecule, the CC50 (A549) was 32 µg/mL (≈ 68.5 µM), the “fractional inhibitory concentration index (FICI)” value (Candida albicans [17]) was 0.091 and the “fractional inhibitory concentration index (FICI)” value (Pichia kudriavzevii [18]) was 1.001. The “fractional inhibitory concentration index (FICI)” value (Candida albicans [19]) was 0.252, the MFC100 (Cryptococcus neoformans [20]) was 1 µg/mL (≈ 2.14 µM) and the “fractional inhibitory concentration index (FICI)” value (Cryptococcus neoformans [21]) was 0.247. For the same molecule, the MIC80 (Pichia kudriavzevii [22]) was 0.25 µg/mL (≈ 0.535 µM), the “fractional inhibitory concentration index (FICI)” value (Candida albicans [23]) was 0.077 and the Activity (Cryptococcus neoformans [24]) was “Dose-dependent effect”. For the same molecule, the “fractional inhibitory concentration index (FICI)” value (Pichia kudriavzevii [25]) was 1.24, the “fractional inhibitory concentration index (FICI)” value (Cryptococcus neoformans [26]) was 0.237 and the “fractional inhibitory concentration index (FICI)” value (Pichia kudriavzevii [27]) was 0.56. For the same molecule, the “fractional inhibitory concentration index (FICI)” value (Aspergillus fumigatus [28]) was 2, the MIC80 ([Candida] auris [29]) was 0.5 µg/mL (≈ 1.07 µM) and the “fractional inhibitory concentration index (FICI)” value (Candida albicans [30]) was 1. For the same molecule, the MIC80 (Candida parapsilosis [31]) was 1 µg/mL (≈ 2.14 µM), the “fractional inhibitory concentration index (FICI)” value (Candida parapsilosis [32]) was 1.25 and the “fractional inhibitory concentration index (FICI)” value (Pichia kudriavzevii [33]) was 1.004. For the same molecule, the “fractional inhibitory concentration index (FICI)” value (Pichia kudriavzevii [34]) was 1.03, the CC50 (HepG2) was 32 µg/mL (≈ 68.5 µM) and the MIC80 (Aspergillus fumigatus [35]) was 8 µg/mL (≈ 17.1 µM). For the same molecule, the “fractional inhibitory concentration index (FICI)” value ([Candida] auris [36]) was 1.12, the “fractional inhibitory concentration index (FICI)” value (Cryptococcus neoformans [37]) was 0.247 and the selectivity ratio [38] was 1070.
